Molecules are shown by their SMILES.

Our source for the Ki values is BindingDB's records for doi:10.1021/jm020875j (Boehringer Ingelheim Pharma, 2002).

The target in the assay is Sodium channel protein type 1/2/3 subunit alpha (Rattus norvegicus, UniProt P04774+P04775+P08104). Nature of the assay: Displacement of [3H]BTX from sodium channel of rat cerebral cortex synaptosomes. An outline of the steps:
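Synaptosomal membranes from rat cerebral cortex incubated 1 h at 37 °C with 1 nmol/L [3H]BTX-B in choline Cl/HEPES-Tris buffer pH 7.4 containing glucose, KCl and MgSO4, plus scorpion venom. Nonspecific binding defined with 100 μmol/L aconitine. Stopped by vacuum filtration through glass fiber and two buffer washes.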
On the technique in general: In a radioligand displacement assay an active substance lowers the binding of a labelled ligand.
`CO[C@H](C)CN1CCC2(C)c3cccc(O)c3C[C@@H]1C2(C)C` came in with a Ki of 3.31 µM. In other words, the single-digit micromolar range. Next, `C[C@H](CN1CCC2(C)c3ccc(O)cc3C[C@@H]1C2(C)C)OCc1ccccc1`: 0.382 µM; `C[C@@H](CN1CCC2(C)c3ccc(O)cc3C[C@@H]1C2(C)C)Oc1ccccc1`: 0.149 µM; `C[C@@H](CN1CCC2(C)c3ccc(O)cc3C[C@@H]1C2(C)C)OCc1ccccc1`: 0.312 µM. As for `CC12CCN(CCc3ccccc3)[C@H](Cc3cc(O)ccc31)C2(C)C`, the figure is 1.06 µM; as for `CC(CN1CCC2(C)C[C@@H]1Cc1c(O)cccc12)OCc1ccccc1` (some centres undefined), 0.047 µM; as for `C[C@@H](CN1CCC2(C)c3cccc(O)c3C[C@@H]1C2(C)C)OCC1CCCCC1`, 0.208 µM. As for `C[C@H](CN1CCC2(C)c3ccc(O)cc3C[C@@H]1C2(C)C)Oc1ccccc1`, the figure is 0.662 µM; as for `CC1[C@H]2Cc3c(O)cccc3C1(C)CCN2C[C@H](C)OCc1ccccc1` (some centres undefined), 0.054 µM; as for `C[C@H](CN1CCC2(C)c3ccc(O)cc3C[C@H]1C2(C)C)OCc1ccccc1`, 1.23 µM. With `C[C@H](CN1CCC2(C)c3ccc(O)cc3C[C@H]1C2(C)C)Oc1ccccc1`, the Ki worked out at 0.864 µM. As for `CO[C@@H](C)CN1CCC2(C)c3ccccc3C[C@@H]1C2(C)C`, the figure is 4.7 µM; as for `COc1ccc2c(c1)[C@]13CCCC[C@@H]1[C@H](C2)N(C)CC3` [DEXTROMETHORPHAN], 4.8 µM; as for `CO[C@@H](C)CN1CCC2(C)c3cccc(O)c3C[C@H]1C2(C)C`, 10 µM. Next, `CN(c1nc2ccccc2s1)C1CCN(C[C@H](O)COc2ccc(F)c(F)c2)CC1`: 0.203 µM; `C[C@H](CN1CCC2(C)c3cccc(O)c3C[C@H]1C2(C)C)OCc1ccccc1`: 1.49 µM; `CO[C@H](C)CN1CCC2(C)c3cccc(O)c3C[C@H]1C2(C)C`: 10 µM. As for `C[C@@H](CN1CCC2(C)c3ccc(O)cc3C[C@H]1C2(C)C)OCc1ccccc1`, the figure is 1.87 µM; as for `Cc1ccc(-c2nc(C)c(CN3CCN(C(c4ccccc4)c4ccccc4)CC3)[nH]2)cc1` [Lifarizine], 0.259 µM; as for `CO[C@@H](C)CN1CCC2(C)c3cccc(O)c3C[C@@H]1C2(C)C`, 0.783 µM. `CC1[C@H]2Cc3c(O)cccc3C1(C)CCN2C[C@@H](C)OCc1ccccc1` (some centres undefined) gave a Ki of 0.153 µM.

`COC(C)CN1CCC2(C)c3cc(O)ccc3C[C@@H]1C2(C)C` (some centres undefined) yielded a Ki of 6.01 µM.

Compound `CC12CCN(CCc3ccccc3)[C@@H](Cc3cc(O)ccc31)C2(C)C` showed an inhibition constant (Ki) of 1.29 µM.

Regarding `C[C@H](CN1CCC2(C)c3cccc(O)c3C[C@@H]1C2(C)C)OCC1CCCCC1`, affinity was put at a Ki of 0.241 µM.

For the compound `C[C@@H](CN1CCC2(C)c3ccc(O)cc3C[C@H]1C2(C)C)Oc1ccccc1`, the affinity, expressed as Ki, was 1.53 µM.

`Cc1cccc(C)c1OC[C@@H](C)N` gave a Ki of 22.7 µM. Next, `C[C@@H](CN1CCC2(C)c3cccc(O)c3C[C@H]1C2(C)C)OCc1ccccc1`: 1.33 µM. As for `COC(C)CN1CCC2(C)c3c(O)cccc3C[C@@H]1C2(C)C` (some centres undefined), the figure is 8.99 µM; as for `COC(C)CN1CCC2(C)c3ccc(O)cc3C[C@@H]1C2(C)C` (some centres undefined), greater than 10 µM.

Usually Ki stands for a measure of affinity in units of concentration, obtained from inhibition or displacement. Low readings indicate tighter binding, high ones weaker binding.
